Measured values reported in ChEMBL document CHEMBL3804828, “2,4,6-Triaminopyrimidine as a Novel Hinge Binder in a Series of PI3Kδ Selective Inhibitors” (J Med Chem, 2016).

Experiments:
[1] = Ratio of drug level in blood to plasma in beagle dog; type: ADME, cell-free, Canis lupus familiaris; conditions: blood and plasma
[2] = Volume of distribution at steady state in beagle dog at 1 mg/kg, iv administered via infusion over 30 mins measured after 24 hrs by LC/MS/MS analysis; type: ADME, organism-based, Canis lupus familiaris; conditions: in vivo, read-out: Vdss
In short: (§1)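 Dogs, n=3 per route; iv dose 1 mg/kg in 5% ethanol/55% PEG 400/40% citrate buffer pH 2; oral dose 5 mg/kg in 15% Captisol (w/v) in water; plasma pharmacokinetics.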

Rattus norvegicus [3] = assay: Antiarthritis activity in collagen-induced Lewis rat arthritis model assessed as reduction of bone resorption at 1.07 mg/kg administered bid through oral gavage for 7 days measured every day started on day 9 and continuing through day 16 of compound dosing relative to vehicle-treated control; type: functional; design: scale not given: the % may be the effect or the level left
In short: (§2)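 Female Lewis rats with established collagen-induced arthritis dosed orally by gavage twice daily for 7 days (study days 10–16) with vehicle, 0.34, 1.07, 4.6 or 10 mg/kg, or dexamethasone 0.03 mg/kg; right and left ankle diameters by caliper daily, days 9–16; ankle and knee sections graded 0–5 per histopathology parameter; p < 0.05 versus arthritis + vehicle.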

[4] = Clearance in dog hepatocytes at 1 uM by LC/MS/MS analysis; type: ADME, cell-based, Canis lupus familiaris, Hepatocyte
[5] = Plasma clearance in beagle dog at 1 mg/kg, iv administered via infusion over 30 mins measured after 24 hrs by LC/MS/MS analysis; type: ADME, organism-based, Canis lupus familiaris; in short: as §1
Hepatocyte = assay: Clearance in rat hepatocytes at 1 uM by LC/MS/MS analysis; type: ADME, cell-based
[6] = target: PI3-kinase p110-delta/p85-alpha (Homo sapiens, UniProt O00329); assay: Inhibition human full length PI3Kdelta catalytic subunit/p85alpha assessed as formation of PIP3 after 30 mins by europium labeled GRP-based TR-FRET assay; type: protein-complex assay
Rattus norvegicus [7] = assay: Antiarthritis activity in collagen-induced Lewis rat arthritis model assessed as reduction in cartilage damage at 1.07 mg/kg administered bid through oral gavage for 7 days measured every day started on day 9 and continuing through day 16 of compound dosing relative to vehicle-treated control; type: functional; design: scale not given: the % may be the effect or the level left; in short: as §2
Rattus norvegicus [8] = assay: In vivo inhibition of PI3Kdelta in collagen-induced Lewis rat arthritis model at 1.07 mg/kg administered bid through oral gavage at 2 to 12 hrs on 3rd and 7th day of compound dosing; type: functional
In short: (§3)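 CIA Lewis rats dosed orally twice daily; plasma drug levels measured in blood samples taken at set times post-dose on days 3 and 7; trough PI3Kδ inhibition estimated from EC50/EC90 of the rat whole-blood ex vivo BCR-induced B-cell activation assay.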

Rattus norvegicus [9] = assay: Antiarthritis activity in collagen-induced Lewis rat arthritis model assessed as reduction of periosteal bone width at 1.07 mg/kg administered bid through oral gavage for 7 days measured every day started on day 9 and continuing through day 16 of compound dosing relative to vehicle-treated control; type: functional; design: scale not given: the % may be the effect or the level left; in short: as §2
Rattus norvegicus [10] = assay: Antiarthritis activity in collagen-induced Lewis rat arthritis model assessed as reduction in ankle inflammation at 1.07 mg/kg administered bid through oral gavage for 7 days measured every day started on day 9 and continuing through day 16 of compound dosing relative to vehicle-treated control; type: functional; in short: as §2
[11] = (§4) Inhibition of PI3Kdelta in rat B-cells assessed as reduction in anti IgD-mediated cell activation after 18 to 24 hrs by flow cytometric analysis
In short: (§5)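 Rat whole blood, ex vivo; B-cell activation stimulated by anti-IgD (BCR); EC50 and EC90 derived from inhibition of activation.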

Rattus norvegicus [12] = organism: Rattus norvegicus; assay: as §4; in short: as §5
[13] = Oral bioavailability in Lewis rat at 5 mg/kg administered through gavage measured after 24 hrs by LC/MS/MS analysis; type: ADME, organism-based; conditions: in vivo
In short: (§6)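 Female Lewis rats, n=3 per route; 30-min iv infusion at 1 mg/kg and oral dose at 5 mg/kg, both in 30% PEG 400/70% water; plasma concentration-time profiles sampled to 24 h; values as mean ± SD.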

[14] = AUCinfinity in Lewis rat at 1 mg/kg, iv administered via infusion over 30 mins or at 5 mg/kg, po administered via gavage by LC/MS/MS analysis; type: ADME, organism-based; conditions: in vivo; in short: as §6
[15] = Plasma clearance in Lewis rat at 1 mg/kg, iv administered via infusion over 30 mins measured after 24 hrs by LC/MS/MS analysis; type: ADME, organism-based; in short: as §6
Rattus norvegicus [16] = assay: In vivo inhibition of PI3Kdelta in rat B-cells assessed as reduction in […] cell activation; type: functional, organism-based; in short: as §5
Rattus norvegicus [17] = assay: Antiarthritis activity in collagen-induced Lewis rat arthritis model assessed as reduction in pannus formation administered bid through oral gavage for 7 days measured every day started on day 9 and continuing through day 16 of compound dosing; type: functional; in short: as §2
Homo sapiens [18] = organism: Homo sapiens; assay: Selectivity ratio of IC50 for human full length PI3Kgamma to IC50 for human full length PI3Kdelta catalytic subunit/p85alpha
In short: (§7)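 Ratio calculated from the isoform-specific PI3K IC50 values, with enzyme assays run in quadruplicate.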

Rattus norvegicus [19] = assay: In vivo inhibition of PI3Kdelta in collagen-induced Lewis rat arthritis model at 10 mg/kg administered bid through oral gavage at 2 to 12 hrs on 3rd and 7th day of compound dosing; type: functional; in short: as §3
[20] = Half life in beagle dog at 5 mg/kg, po administered through gavage measured after 24 hrs by LC/MS/MS analysis; type: ADME, organism-based, Canis lupus familiaris; conditions: in vivo
Rattus norvegicus [21] = assay: Antiarthritis activity in collagen-induced Lewis rat arthritis model assessed as reduction in ankle inflammation administered bid through oral gavage for 7 days measured every day started on day 9 and continuing through day 16 of compound dosing; type: functional; in short: as §2
Homo sapiens [22] = organism: Homo sapiens; assay: Selectivity ratio of IC50 for human recombinant PI3Kbeta to IC50 for human full length PI3Kdelta catalytic subunit/p85alpha; in short: as §7
Rattus norvegicus [23] = assay: Antiarthritis activity in collagen-induced Lewis rat arthritis model assessed as reduction of bone resorption administered bid through oral gavage for 7 days measured every day started on day 9 and continuing through day 16 of compound dosing; type: functional; in short: as §2
[24] = Clearance in human hepatocytes at 1 uM by LC/MS/MS analysis; type: ADME, cell-based, Hepatocyte
In short: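 Human hepatocytes, incubated with and without the aldehyde oxidase inhibitor raloxifene; predicted clearance calculated from turnover.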

[25] = Half life in Lewis rat at 5 mg/kg, po administered through gavage measured after 24 hrs by LC/MS/MS analysis; type: ADME, organism-based; conditions: in vivo

Sequence of PI3-kinase p110-delta/p85-alpha (P27986 whole entry): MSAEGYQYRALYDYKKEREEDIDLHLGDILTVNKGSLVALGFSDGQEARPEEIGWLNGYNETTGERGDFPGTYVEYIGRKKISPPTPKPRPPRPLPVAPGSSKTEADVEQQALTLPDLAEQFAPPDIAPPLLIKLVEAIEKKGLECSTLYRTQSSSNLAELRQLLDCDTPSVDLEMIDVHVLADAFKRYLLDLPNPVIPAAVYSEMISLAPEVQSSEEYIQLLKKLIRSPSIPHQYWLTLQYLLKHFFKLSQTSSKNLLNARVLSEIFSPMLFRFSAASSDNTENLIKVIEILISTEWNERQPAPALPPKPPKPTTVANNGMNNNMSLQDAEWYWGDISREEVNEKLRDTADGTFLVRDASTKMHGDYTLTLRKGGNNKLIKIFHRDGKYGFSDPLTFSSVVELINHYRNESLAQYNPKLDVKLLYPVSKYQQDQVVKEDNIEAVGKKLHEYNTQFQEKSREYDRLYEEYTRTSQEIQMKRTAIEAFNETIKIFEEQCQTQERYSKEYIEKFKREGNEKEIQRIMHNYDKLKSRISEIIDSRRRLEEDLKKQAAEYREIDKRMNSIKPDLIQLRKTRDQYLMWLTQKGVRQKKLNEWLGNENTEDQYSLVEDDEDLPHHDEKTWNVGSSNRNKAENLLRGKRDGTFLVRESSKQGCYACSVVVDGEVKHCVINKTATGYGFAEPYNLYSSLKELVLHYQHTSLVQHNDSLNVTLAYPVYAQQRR
Sequence of PI3-kinase p110-delta/p85-alpha (O00329 whole entry): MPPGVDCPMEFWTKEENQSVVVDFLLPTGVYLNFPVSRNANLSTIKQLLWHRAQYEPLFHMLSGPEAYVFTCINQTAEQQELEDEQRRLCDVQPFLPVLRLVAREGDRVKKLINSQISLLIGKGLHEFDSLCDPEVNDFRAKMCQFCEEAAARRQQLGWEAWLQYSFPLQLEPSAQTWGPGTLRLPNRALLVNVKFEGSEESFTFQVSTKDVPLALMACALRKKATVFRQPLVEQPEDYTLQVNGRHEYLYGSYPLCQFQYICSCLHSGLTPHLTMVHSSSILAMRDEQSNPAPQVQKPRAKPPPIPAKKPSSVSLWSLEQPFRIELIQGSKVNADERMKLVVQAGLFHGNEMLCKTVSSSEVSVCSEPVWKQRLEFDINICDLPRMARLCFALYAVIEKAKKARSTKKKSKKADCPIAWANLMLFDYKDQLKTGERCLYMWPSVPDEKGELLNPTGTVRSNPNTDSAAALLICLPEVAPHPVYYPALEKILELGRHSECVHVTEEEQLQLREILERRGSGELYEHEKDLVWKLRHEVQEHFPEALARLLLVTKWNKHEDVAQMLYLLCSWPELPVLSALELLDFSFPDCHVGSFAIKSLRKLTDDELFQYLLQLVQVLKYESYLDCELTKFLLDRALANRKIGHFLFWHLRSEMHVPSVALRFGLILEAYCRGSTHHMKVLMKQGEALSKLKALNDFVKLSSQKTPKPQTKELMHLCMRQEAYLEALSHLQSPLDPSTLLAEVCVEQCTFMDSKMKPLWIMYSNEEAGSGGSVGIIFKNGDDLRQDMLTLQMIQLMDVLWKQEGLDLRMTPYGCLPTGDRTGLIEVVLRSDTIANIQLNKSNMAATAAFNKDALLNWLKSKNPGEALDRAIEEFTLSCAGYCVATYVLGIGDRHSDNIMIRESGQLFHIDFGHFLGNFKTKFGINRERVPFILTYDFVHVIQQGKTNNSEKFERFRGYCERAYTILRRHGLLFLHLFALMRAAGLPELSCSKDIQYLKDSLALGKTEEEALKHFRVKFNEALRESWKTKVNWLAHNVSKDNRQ

blood plasma ratio [1]: 2.6
Vd [2]: 1.3 L/kg
CLH [4]: 4.17 mL/min/kg
clearance [5]: 9.67 mL/min/kg
CLH (Hepatocyte): 23.3 mL/min/kg
IC50 [6]: 2.2 nM
EC50 [11]: 11 nM
EC90 (Rattus norvegicus [12]): 100 nM
bioavailability [13]: 106%
AUC(0-inf) [14]: 17 µM·h
clearance [15]: 12.3 mL/min/kg
EC90 (Rattus norvegicus [16]): 100 nM
EC50 (Rattus norvegicus [16]; Rattus norvegicus): 20.5 nM
Ratio IC50 (Homo sapiens [18]): 180
half-life [20]: 2.17 h
Ratio IC50 (Homo sapiens [22]): 650
CLhep predicted at 1 µM [24]: 5.67 mL/min/kg
half-life [25]: 3.2 h
SMILES: C[C@H](Nc1nc(N)nc(N)c1C#N)c1nc2cccc(F)c2c(=O)n1-c1cc(F)cc(F)c1
Activity (Rattus norvegicus [3]): 63%
Activity (Rattus norvegicus [7]): 50%
inhibition in vivo at 1.07 mg/kg (Rattus norvegicus [8]): 50%
Activity (Rattus norvegicus [9]): 52%
inhibition in vivo at 1.07 mg/kg (Rattus norvegicus [10]): 45%
ED50 (Rattus norvegicus [17]): 1.5 mg/kg
inhibition in vivo at 10 mg/kg (Rattus norvegicus [19]): > 90%
ED50 (Rattus norvegicus [21]): 1.5 mg/kg
ED50 (Rattus norvegicus [23]): 1.5 mg/kg
